Assay outcomes (PubChem BioAssay)
DENV2 CPE – DENV2-induced cell death inhibition. DENV2-infected cells, cytopathic effect rescue, plate reader. CPE inhibition, % at 9.99 µM. hit rate 1.7% among 350,000. AID 651640; in the data active = CPE inhibition above about 20%, passing the limit was not always enough; inconclusive = no clear call, values can overlap the other calls; tested in BHK-21 cells
Cneo AK release – Cryptococcus neoformans lysis via adenylate kinase release; C. neoformans lysis, adenylate kinase release luminescence, 4 h; normalised: neutral wells 0, clomiphene wells 100; lysis activity, % at 15 µM; hit rate 0.2% among 360,000;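 active = mean lysis activity across replicates of at least 80%, whatever share of replicates individually reach that level; inactive = mean lysis activity below 80%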
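Assay system: Cryptococcus neoformans yeast cells / Dosing: single-point compound dose / Timing: 4 h at 37 °C static, read 1 h later / Measured by: luminescence of released adenylate kinase using an AK detection reagent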
Statin myotox sup – suppressors of simvastatin-induced myotoxicity in C2C12 myotubes | ATP luminescence, 48 h; scaled: DMSO 0, geranylgeraniol control 100 | rescue of ATP level, % at 7.49 µM | hit rate 0.78% among 330,000 | AID 602340;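 active = mean ATP rescue above about 67%, or every replicate alone reaching that limit, limit read from the data, passing the limit was not always enough; inconclusive = no clear call, values can overlap the other calls; inactive = mean under the limit and some replicate under it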;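 also: myotubes were challenged with 10 µM simvastatin during compound exposure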
XiGFP reactiv – activators of X-chromosome reactivation in mouse fibroblasts; XiGFP mouse fibroblasts, % GFP-positive cells imaging, 3 d; cells co-treated with 5-aza-dC sensitizer; scaled so ellipticine positive control = 100%; activation, % at 7.58 µM; hit rate 0.055% among 360,000;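 active = mean normalized replicate activation at least 10% and every replicate at or above 10%; inconclusive = only one of the two criteria met; inactive = mean below 10% and not all replicates reach 10%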
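System: 68-5-11 XiGFP fibroblast line | Buffer or medium: DMEM containing 5-aza-dC | Compound: Single point | Times: Compounds 3 days, fix/stain 15 min at room temperature | Benchmarks: Positive control ellipticine, 6 µM final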
Each line names hits and unclear results; the compound was inactive in the other large screens. Compounds with a hit are over-represented: about 2.1% of the library has one in this group of screens.

CC[C@]12c3[nH]c4cc(-c5ccco5)ccc4c3CCN1C(=O)[C@@H](CC(=O)NC(C)(C)C)C[C@@H]2C(=O)N1CCN(C(=O)C2CC2)CC1	DENV2 CPE 43
COc1ccccc1C(=O)Nc1ccnn1C1CCN(C(=O)c2cnsn2)CC1	DENV2 CPE inconclusive
O=C(CNc1cccc(S(=O)(=O)N2CCOCC2)c1)Nc1cccc(Br)c1	DENV2 CPE 27
O=C(c1ccc(NC2=NC3CS(=O)(=O)CC3S2)cc1)N1CCN(c2ccc([N+](=O)[O-])cc2)CC1 (stereo unspecified)	DENV2 CPE 38.6
CC1CCN(C(c2ccccc2)c2nnnn2C(C)(C)C)CC1 (stereo unspecified)	Statin myotox sup 106 (no result: DENV2 CPE, XiGFP reactiv)
COCC(=O)N1CC(=O)N2[C@H](CO)[C@H](c3ccc(Br)cc3)[C@@H]2C1	none (no result: Cneo AK release, Statin myotox sup)
Cc1noc(C)c1S(=O)(=O)N(C)C[C@H]1OCCCC[C@@H](C)Oc2ccc(NS(C)(=O)=O)cc2C(=O)N([C@@H](C)CO)C[C@H]1C	none (no result: Statin myotox sup)
O=C(C[C@H]1CC[C@H]2[C@@H](COC[C@@H](O)CN2C(=O)c2ccc(F)cc2)O1)N1CCOCC1	Cneo AK release 105.0
C[C@@H]1CN([C@@H](C)CO)C(=O)CCCn2cc(nn2)CO[C@@H]1CN(C)S(=O)(=O)c1ccc(Cl)cc1	none (no result: DENV2 CPE, Cneo AK release)
C[C@@H]1CN([C@H](C)CO)C(=O)c2cccc(N(C)C)c2O[C@@H]1CN(C)C(=O)Nc1ccc2c(c1)OCO2	DENV2 CPE 27
COCC#Cc1ccc2c(c1)O[C@H](CN(C)Cc1ccccc1)[C@@H](C)CN([C@H](C)CO)S2(=O)=O	DENV2 CPE 28
C[C@@H]1CCCCO[C@H](CN(C)C(=O)Nc2ccc(C(F)(F)F)cc2)[C@H](C)CN([C@H](C)CO)C(=O)c2cc(NC(=O)c3ccncc3)ccc2O1	none (no result: Statin myotox sup)
Cc1cccc(S(=O)(=O)N2CC[C@@H]3[C@@H](CO)N(C)c4ccc(Br)cc4[C@@H]32)c1	none
CC(=O)N1[C@@H](CO)[C@H](c2ccccc2)C12CN(C(=O)c1ccccc1)C2	none (no result: Cneo AK release, Statin myotox sup)
CCCNC(=O)N1CC2(CN(Cc3ccc(F)cc3)C2)c2c([nH]c3cc(OC)ccc23)[C@H]1CO	none (no result: Cneo AK release, Statin myotox sup)
C[C@@H]1CCCCO[C@H](CN(C)Cc2ccccc2)[C@@H](C)CN([C@H](C)CO)C(=O)c2cc(NC(=O)Nc3ccc(F)cc3)ccc2O1	none (no result: Statin myotox sup)
O=C(Cc1cccnc1)N1CC[C@H]2[C@H](CO)Nc3ccc(C#Cc4cccc(F)c4)cc3[C@H]21	DENV2 CPE 62.5 (no result: Cneo AK release, Statin myotox sup)
COc1ccccc1/C=N/NC(=O)C(=O)N1CCN(c2ccccc2OC)CC1	none (no result: DENV2 CPE, Statin myotox sup)
C[C@@H]1CN([C@@H](C)CO)C(=O)c2cccc(N(C)C)c2O[C@H]1CN(C)C(=O)Nc1ccccc1	DENV2 CPE 30
C[C@@H]1CN([C@@H](C)CO)C(=O)Cc2cc(NC(=O)CCCN(C)C)ccc2O[C@@H]1CN(C)S(=O)(=O)c1ccc(Cl)cc1	none (no result: Cneo AK release, Statin myotox sup)
C[C@@H]1CCCCO[C@H](CN(C)Cc2ccncc2)[C@@H](C)CN([C@H](C)CO)C(=O)c2cc(N(C)C)ccc2O1	Cneo AK release 110
Cn1nc(C(=O)N2CCC(C(N)=O)CC2)c2c1-c1ccccc1SC2	DENV2 CPE 24.5
COC/C=C/C1=CC2=CC(=O)C(C)(OC(=O)c3cnc4ccccc4n3)C(=O)C2=CN1CCOC (stereo unspecified)	none
CCCC(=O)Nc1ccc2c(c1)OC[C@H](C)N(Cc1ccccc1)C[C@H](C)[C@@H](OC)CN(C)C2=O	DENV2 CPE 31.6 (no result: Cneo AK release, Statin myotox sup)
CC[C@@H]1C/C=C\C[C@@H](c2ccc(F)cc2)NC(=O)CCC(=O)N1	none (no result: DENV2 CPE, Cneo AK release, Statin myotox sup)
C[C@H](CO)N1C[C@H](C)[C@H](CN(C)Cc2ccncc2)Oc2ncc(/C=C/c3ccccc3)cc2C1=O	DENV2 CPE 23
Cc1ccc(CNC(=O)Cn2cccc2C(=O)c2ccccc2)cc1	Statin myotox sup 109 (no result: DENV2 CPE, XiGFP reactiv)
CO[C@@H]1CN(C)C(=O)c2ccc(NC(=O)C3CC3)cc2OC[C@H](C)N(Cc2ccc(F)cc2)C[C@H]1C	Cneo AK release 86.0
O=C(CSc1nnc(-c2ccccc2)n1C1CCCCC1)Nc1ccc(S(=O)(=O)Nc2ccccn2)cc1	none (no result: DENV2 CPE, XiGFP reactiv)
O=C(Nc1cccc2ccccc12)C12CC3CC(C1)CC(n1cnc([N+](=O)[O-])n1)(C3)C2	Statin myotox sup 69 (no result: DENV2 CPE, XiGFP reactiv)
CN(C)C(=O)C[C@@H]1C=C[C@@H](NC(=O)C2CC2)[C@H](CO)O1	none
COCCNC(=O)C[C@H]1C[C@@H]2c3cc(NC(=O)Nc4ccccc4)ccc3O[C@@H]2[C@H](CO)O1	none
Cc1c(Br)c([N+](=O)[O-])nn1CC(=O)NCc1ccccc1	none
O=C(Cc1ccccn1)NCC[C@@H]1CC[C@@H](NS(=O)(=O)c2ccc(Cl)cc2)[C@@H](CO)O1	DENV2 CPE 34
CC(C)NC(=O)N(C)C[C@@H]1Oc2ncccc2C(=O)N(C)C[C@@H]1C	none (no result: DENV2 CPE, Cneo AK release, Statin myotox sup)
CO[C@H]1CN(C)C(=O)c2cc(NC(=O)NC(C)C)ccc2OC[C@@H](C)NC[C@H]1C	none (no result: DENV2 CPE)
O=C1OC(c2ccccc2)c2ccccc21 (stereo unspecified)	none (no result: Cneo AK release, Statin myotox sup)
O=C(c1ccccn1)N1C[C@H]2[C@@H](c3ccccc31)[C@H](CO)N2C(=O)C1CCCCC1	none (no result: DENV2 CPE)
CCC(=O)N1[C@@H](CO)[C@H](c2ccc(C3=CCCC3)cc2)[C@@H]1CNC(=O)CN(C)C	none
OC[C@@H]1[C@H](c2ccc(-c3cccc(F)c3)cc2)[C@@H]2CN(CCC(F)(F)F)CCCCN12	DENV2 CPE 41
c1ccc(Nc2nc(-c3cccs3)cs2)nc1	Statin myotox sup 147.9 (no result: DENV2 CPE, XiGFP reactiv)
O=S(=O)(c1ccccc1)N1CCCCN2[C@@H](CO)[C@H](c3ccc(C#Cc4ccccc4)cc3)[C@@H]2C1	DENV2 CPE 22 (no result: Statin myotox sup)
NC(=O)c1cccc(-c2csc(C(O)c3cccc(Cl)c3)n2)c1 (stereo unspecified)	none
O=C(c1ccc2c(c1)OCO2)N1CC(=O)N2[C@@H](CO)[C@@H](c3ccc(C#Cc4ccccc4)cc3)[C@@H]2C1	none (no result: Cneo AK release, Statin myotox sup)
Cc1ccc(S(=O)(=O)N(C)C[C@H]2Oc3ccc(NC(=O)CCC(F)(F)F)cc3C(=O)N([C@@H](C)CO)C[C@@H]2C)cc1	none
CC(C)NC(=O)Nc1ccc2c(c1)C(=O)N([C@H](C)CO)C[C@@H](C)[C@H](CN(C)Cc1ccccc1)O2	DENV2 CPE 43
CC(=O)N(C)C[C@H]1Oc2cc(C#CCN(C)C)ccc2S(=O)(=O)N([C@H](C)CO)C[C@@H]1C	none
COc1ccc(NC(=O)N2C[C@@H](O)COC[C@@H]3O[C@H](CC(=O)NC4Cc5ccccc5C4)CC[C@H]32)cc1	DENV2 CPE 100
O=C(NCCN1CCC(n2c(=O)[nH]c3ccccc32)CC1)c1cccnc1	none (no result: Cneo AK release, Statin myotox sup)
COc1ccc(S(=O)(=O)Nc2cccc3c2O[C@H](CN(C)S(=O)(=O)c2ccc(Cl)cc2)[C@H](C)CN([C@@H](C)CO)C3=O)cc1	Statin myotox sup 91.0
COc1ccc(NC(=O)C2CCCN2c2ccc(OC)c(OC)c2)cc1OC (stereo unspecified)	Statin myotox sup 80.2 (no result: DENV2 CPE, XiGFP reactiv)
CS(=O)(=O)c1ncc(Cl)c(C(=O)Nc2ccc(OC(F)F)cc2)n1	Statin myotox sup 117 (no result: DENV2 CPE, XiGFP reactiv)
COc1ccc(NC(=O)N(C)C[C@@H]2Oc3ccc(NC(=O)C4CC4)cc3CC(=O)N([C@@H](C)CO)C[C@@H]2C)cc1	none
